Assay results taken from the M2OR odorant receptor database.

Key:
Conditions in all cases: stereoisomer not certain
[1] = molecular target: T1, OR1G1 (Homo sapiens) (UniProt P47890)
T1 sequence (whole entry): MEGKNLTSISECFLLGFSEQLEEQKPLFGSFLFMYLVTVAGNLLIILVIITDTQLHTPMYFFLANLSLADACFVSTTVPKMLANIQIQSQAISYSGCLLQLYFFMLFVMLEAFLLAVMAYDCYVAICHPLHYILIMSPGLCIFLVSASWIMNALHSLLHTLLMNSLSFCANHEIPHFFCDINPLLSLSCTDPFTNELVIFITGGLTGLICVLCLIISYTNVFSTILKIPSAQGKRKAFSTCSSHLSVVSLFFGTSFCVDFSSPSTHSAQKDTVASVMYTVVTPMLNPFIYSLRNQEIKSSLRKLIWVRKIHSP
Outline: (§1)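 Each entry records the cell line, G-protein, co-transfected protein and tags used. Methods varied with the source, often transient luciferase assays in mammalian cell lines. A receptor–molecule pair is called responsive (active) if the original authors judged its signal statistically different from baseline and non-responsive (inactive) otherwise.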

[2] = molecular target: T2, OR1F12P (Homo sapiens) (UniProt Q8NHA8)
T2 sequence (whole entry): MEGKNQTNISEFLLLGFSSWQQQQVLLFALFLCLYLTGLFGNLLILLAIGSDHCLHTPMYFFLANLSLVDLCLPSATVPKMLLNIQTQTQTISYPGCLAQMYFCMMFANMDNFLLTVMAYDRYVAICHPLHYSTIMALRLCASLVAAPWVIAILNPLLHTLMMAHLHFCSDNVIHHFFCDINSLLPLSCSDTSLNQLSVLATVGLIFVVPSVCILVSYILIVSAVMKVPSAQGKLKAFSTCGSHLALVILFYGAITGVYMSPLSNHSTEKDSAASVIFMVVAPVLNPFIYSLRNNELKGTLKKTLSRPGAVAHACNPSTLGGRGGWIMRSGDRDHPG
Outline: as §1

[3] = molecular target: T3, OR1I1 (Homo sapiens) (UniProt O60431)
T3 sequence (whole entry): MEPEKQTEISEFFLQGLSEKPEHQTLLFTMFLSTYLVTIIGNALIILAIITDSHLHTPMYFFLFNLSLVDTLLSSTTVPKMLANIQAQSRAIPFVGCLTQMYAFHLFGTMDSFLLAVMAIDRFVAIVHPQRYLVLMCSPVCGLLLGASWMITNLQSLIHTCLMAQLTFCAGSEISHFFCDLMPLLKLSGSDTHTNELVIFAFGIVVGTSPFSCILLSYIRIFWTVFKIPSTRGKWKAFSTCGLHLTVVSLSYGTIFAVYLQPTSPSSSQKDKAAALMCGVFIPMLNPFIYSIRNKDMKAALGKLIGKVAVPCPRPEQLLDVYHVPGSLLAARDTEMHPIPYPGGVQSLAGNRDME
Outline: as §1

[4] = molecular target: T4, OR1J1 (Homo sapiens) (UniProt Q8NGS3)
T4 sequence (whole entry): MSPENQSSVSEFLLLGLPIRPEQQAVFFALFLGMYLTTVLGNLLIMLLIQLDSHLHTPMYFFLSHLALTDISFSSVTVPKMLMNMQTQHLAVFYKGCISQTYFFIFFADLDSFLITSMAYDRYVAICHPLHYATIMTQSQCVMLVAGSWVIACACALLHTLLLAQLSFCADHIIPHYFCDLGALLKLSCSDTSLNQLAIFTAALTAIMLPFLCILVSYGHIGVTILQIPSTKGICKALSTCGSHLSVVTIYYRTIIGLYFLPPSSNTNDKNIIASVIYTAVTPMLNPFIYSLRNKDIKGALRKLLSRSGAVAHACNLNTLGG
Outline: as §1

[5] = molecular target: T5, OR1J2 (Homo sapiens) (UniProt Q8NGS2)
T5 sequence (whole entry): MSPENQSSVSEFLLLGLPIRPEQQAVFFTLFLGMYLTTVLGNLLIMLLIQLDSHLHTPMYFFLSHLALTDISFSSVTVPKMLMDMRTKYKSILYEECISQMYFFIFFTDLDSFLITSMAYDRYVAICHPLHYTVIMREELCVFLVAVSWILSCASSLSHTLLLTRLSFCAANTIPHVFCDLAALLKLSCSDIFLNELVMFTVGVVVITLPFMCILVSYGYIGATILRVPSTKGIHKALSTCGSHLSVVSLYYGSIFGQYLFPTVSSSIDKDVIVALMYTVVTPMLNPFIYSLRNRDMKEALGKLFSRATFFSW
Outline: as §1

[6] = molecular target: T6, OR1J4 (Homo sapiens) (UniProt Q8NGS1)
T6 sequence (whole entry): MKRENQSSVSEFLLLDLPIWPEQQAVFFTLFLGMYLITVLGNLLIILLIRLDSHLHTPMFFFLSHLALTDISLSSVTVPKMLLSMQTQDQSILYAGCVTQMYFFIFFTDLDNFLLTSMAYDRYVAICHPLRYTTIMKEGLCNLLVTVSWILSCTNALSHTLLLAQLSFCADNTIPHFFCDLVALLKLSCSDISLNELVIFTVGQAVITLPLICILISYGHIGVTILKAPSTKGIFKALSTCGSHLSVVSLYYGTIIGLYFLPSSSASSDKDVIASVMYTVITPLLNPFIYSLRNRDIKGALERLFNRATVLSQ
Outline: as §1

[7] = molecular target: T7, OR1K1 (Homo sapiens) (UniProt Q8NGR3)
T7 sequence (whole entry): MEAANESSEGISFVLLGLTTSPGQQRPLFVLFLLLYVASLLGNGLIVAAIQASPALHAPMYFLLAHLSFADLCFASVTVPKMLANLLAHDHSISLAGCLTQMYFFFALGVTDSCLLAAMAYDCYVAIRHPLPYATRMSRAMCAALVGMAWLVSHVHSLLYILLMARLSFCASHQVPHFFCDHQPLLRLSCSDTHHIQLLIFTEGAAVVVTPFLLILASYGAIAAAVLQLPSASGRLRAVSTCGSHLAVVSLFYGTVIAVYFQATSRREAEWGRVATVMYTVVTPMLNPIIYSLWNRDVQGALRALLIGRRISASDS
Outline: as §1

[8] = molecular target: T8, OR1L1 (Homo sapiens) (UniProt Q8NH94)
T8 sequence (whole entry): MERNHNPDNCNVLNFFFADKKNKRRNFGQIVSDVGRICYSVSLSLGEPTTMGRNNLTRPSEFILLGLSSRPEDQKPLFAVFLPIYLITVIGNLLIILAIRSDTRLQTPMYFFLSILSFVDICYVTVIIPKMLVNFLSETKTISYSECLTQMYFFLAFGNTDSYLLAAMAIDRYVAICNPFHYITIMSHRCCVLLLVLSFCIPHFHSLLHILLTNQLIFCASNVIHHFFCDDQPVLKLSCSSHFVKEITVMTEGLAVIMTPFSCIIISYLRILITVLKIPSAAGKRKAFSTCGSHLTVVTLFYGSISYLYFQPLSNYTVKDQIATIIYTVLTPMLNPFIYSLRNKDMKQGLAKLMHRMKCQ
Outline: as §1

[9] = molecular target: T9, OR1L3 (Homo sapiens) (UniProt Q8NH93)
T9 sequence (whole entry): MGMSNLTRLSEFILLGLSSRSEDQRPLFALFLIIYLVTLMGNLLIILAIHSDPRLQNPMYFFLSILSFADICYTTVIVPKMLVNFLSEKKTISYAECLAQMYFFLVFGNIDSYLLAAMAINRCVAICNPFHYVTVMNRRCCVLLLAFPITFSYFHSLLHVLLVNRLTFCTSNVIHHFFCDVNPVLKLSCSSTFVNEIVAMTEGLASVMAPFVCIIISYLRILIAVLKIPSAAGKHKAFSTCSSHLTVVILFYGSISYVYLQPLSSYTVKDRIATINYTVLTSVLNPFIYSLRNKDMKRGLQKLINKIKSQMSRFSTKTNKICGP
Outline: as §1

[10] = molecular target: T10, OR1L4 (Homo sapiens) (UniProt Q8NGR5)
T10 sequence (whole entry): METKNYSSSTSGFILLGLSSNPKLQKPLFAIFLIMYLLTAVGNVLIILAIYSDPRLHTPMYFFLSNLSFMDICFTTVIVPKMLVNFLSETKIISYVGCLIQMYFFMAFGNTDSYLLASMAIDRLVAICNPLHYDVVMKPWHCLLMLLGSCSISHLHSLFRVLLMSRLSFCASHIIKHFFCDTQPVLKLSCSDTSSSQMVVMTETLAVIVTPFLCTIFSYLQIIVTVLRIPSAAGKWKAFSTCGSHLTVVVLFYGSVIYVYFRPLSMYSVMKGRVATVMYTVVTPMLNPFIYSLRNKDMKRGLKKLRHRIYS
Outline: as §1

[11] = molecular target: T11, OR1L6 (Homo sapiens) (UniProt Q8NGR2)
T11 sequence (whole entry): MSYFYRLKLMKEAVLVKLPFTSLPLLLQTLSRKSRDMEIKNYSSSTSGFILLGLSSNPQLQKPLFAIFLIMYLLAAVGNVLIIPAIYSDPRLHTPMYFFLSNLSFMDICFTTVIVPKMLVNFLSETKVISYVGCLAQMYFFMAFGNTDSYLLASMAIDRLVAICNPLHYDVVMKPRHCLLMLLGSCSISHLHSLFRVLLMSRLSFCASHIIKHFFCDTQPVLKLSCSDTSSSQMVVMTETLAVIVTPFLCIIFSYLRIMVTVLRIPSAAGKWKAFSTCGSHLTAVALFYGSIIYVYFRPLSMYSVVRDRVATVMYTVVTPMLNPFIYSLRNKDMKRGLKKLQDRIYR
Outline: as §1

[12] = molecular target: T12, OR1L8 (Homo sapiens) (UniProt Q8NGR8)
T12 sequence (whole entry): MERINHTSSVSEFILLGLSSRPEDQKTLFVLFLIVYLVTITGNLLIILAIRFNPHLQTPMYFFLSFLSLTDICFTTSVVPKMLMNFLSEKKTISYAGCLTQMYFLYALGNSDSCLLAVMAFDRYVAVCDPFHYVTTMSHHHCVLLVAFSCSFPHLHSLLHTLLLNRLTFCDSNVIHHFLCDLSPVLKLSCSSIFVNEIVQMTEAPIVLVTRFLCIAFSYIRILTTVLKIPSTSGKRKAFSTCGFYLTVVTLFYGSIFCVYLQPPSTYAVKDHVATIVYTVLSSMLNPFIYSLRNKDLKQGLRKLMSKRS
Outline: as §1

[13] = molecular target: T13, OR1M1 (Homo sapiens) (UniProt Q8NGA1)
T13 sequence (whole entry): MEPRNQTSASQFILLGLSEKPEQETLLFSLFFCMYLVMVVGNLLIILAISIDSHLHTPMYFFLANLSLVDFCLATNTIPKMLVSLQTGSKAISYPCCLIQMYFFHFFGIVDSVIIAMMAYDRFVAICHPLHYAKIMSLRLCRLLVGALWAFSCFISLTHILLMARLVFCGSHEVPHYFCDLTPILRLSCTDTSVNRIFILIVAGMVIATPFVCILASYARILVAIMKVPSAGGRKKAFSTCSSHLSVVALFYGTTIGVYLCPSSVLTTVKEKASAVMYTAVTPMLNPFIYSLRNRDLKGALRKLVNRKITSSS
Outline: as §1

[14] = molecular target: T14, OR1N1 (Homo sapiens) (UniProt Q8NGS0)
T14 sequence (whole entry): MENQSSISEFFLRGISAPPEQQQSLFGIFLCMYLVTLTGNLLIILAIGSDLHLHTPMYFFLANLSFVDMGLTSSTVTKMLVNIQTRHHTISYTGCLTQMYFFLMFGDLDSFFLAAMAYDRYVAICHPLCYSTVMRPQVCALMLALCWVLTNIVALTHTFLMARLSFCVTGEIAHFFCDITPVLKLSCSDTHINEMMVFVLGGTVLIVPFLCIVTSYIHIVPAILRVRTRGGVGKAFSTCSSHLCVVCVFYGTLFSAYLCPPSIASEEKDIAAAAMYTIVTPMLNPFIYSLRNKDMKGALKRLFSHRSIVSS
Outline: as §1

Measured: odorant receptor agonist call

c1ccc2[nH]ccc2c1
inactive: [1]

CCCCC(S)C(C)CO (stereo unspecified)
active: [6]
inactive: all other assays above

CCCCCCCCO
active: [1]
